Test results from ChEMBL document CHEMBL5360562 (Eur J Med Chem, 2023).

Legend:
Acinetobacter baumannii [1] = assay: Antibacterial activity against Acinetobacter baumannii AB5075 assessed as reduction in bacterial growth incubated for 16 hrs by broth microdilution method; type: functional
Acinetobacter baumannii [2] = assay: Potentiation of Clarithromycin antibacterial activity against Acinetobacter baumannii AB5075 assessed as fold reduction in clarithromycin MIC at 30 uM incubated for 16 hrs by broth microdilution method; type: functional
Procedure, shortened: (§1)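 Checkerboard-style potentiation by broth microdilution. 6 h day cultures in CAMHB diluted to 5×10^5 CFU/mL. Adjuvant added from 10 mM DMSO stock at fixed concentration throughout. […] Controls: antibiotic alone, adjuvant alone, media only. Incubated stationary at 37 °C for 16 h. MIC is lowest concentration with no visible growth; fold reduction taken against the antibiotic-alone lane.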

Acinetobacter baumannii [3] = assay: Potentiation of Clarithromycin antibacterial activity against Acinetobacter baumannii AB5075 assessed as clarithromycin MIC at 30 uM incubated for 16 hrs by broth microdilution method; type: functional
Acinetobacter baumannii [4] = assay: Potentiation of Clarithromycin antibacterial activity against Acinetobacter baumannii AB5075 assessed as reduction in clarithromycin MIC at 20 uM incubated for 16 hrs by broth microdilution method; type: functional; settings: for MIC: Acinetobacter baumannii, AB5075
Acinetobacter baumannii [5] = assay: Potentiation of Clarithromycin antibacterial activity against Acinetobacter baumannii AB5075 assessed as fold reduction in clarithromycin MIC at 10 uM incubated for 16 hrs by broth microdilution method; type: functional; procedure, shortened: as §1
Acinetobacter baumannii [6] = assay: Potentiation of Clarithromycin antibacterial activity against Acinetobacter baumannii AB5075 assessed as clarithromycin MIC at 10 uM incubated for 16 hrs by broth microdilution method; type: functional
Acinetobacter baumannii [7] = assay: Potentiation of Clarithromycin antibacterial activity against Acinetobacter baumannii AB5075 assessed as fold reduction in clarithromycin MIC at 7.5 uM incubated for 16 hrs by broth microdilution method; type: functional; procedure, shortened: as §1
Acinetobacter baumannii [8] = assay: Potentiation of Clarithromycin antibacterial activity against Acinetobacter baumannii AB5075 assessed as clarithromycin MIC at 7.5 uM incubated for 16 hrs by broth microdilution method; type: functional
Acinetobacter baumannii [9] = assay: Potentiation of rifampicin antibacterial activity against Acinetobacter baumannii AB5075 assessed as rifampicin MIC at 10 uM incubated for 16 hrs by broth microdilution method; type: functional
Acinetobacter baumannii [10] = assay: Potentiation of rifampicin antibacterial activity against Acinetobacter baumannii AB5075 assessed as rifampicin MIC at 30 uM incubated for 16 hrs by broth microdilution method; type: functional
Acinetobacter baumannii [11] = assay: Potentiation of Azithromycin antibacterial activity against Acinetobacter baumannii AB5075 assessed as azithromycin MIC at 10 uM incubated for 16 hrs by broth microdilution method; type: functional
Acinetobacter baumannii [12] = assay: Potentiation of erythromycin antibacterial activity against Acinetobacter baumannii AB5075 assessed as erythromycin MIC at 30 uM incubated for 16 hrs by broth microdilution method; type: functional
Acinetobacter baumannii [13] = assay: Potentiation of Azithromycin antibacterial activity against Acinetobacter baumannii AB5075 assessed as azithromycin MIC at 30 uM incubated for 16 hrs by broth microdilution method; type: functional
Acinetobacter baumannii [14] = assay: Potentiation of Azithromycin antibacterial activity against Acinetobacter baumannii AB5075 assessed as azithromycin MIC at 20 uM incubated for 16 hrs by broth microdilution method; type: functional
Acinetobacter baumannii [15] = assay: Potentiation of erythromycin antibacterial activity against Acinetobacter baumannii AB5075 assessed as erythromycin MIC at 10 uM incubated for 16 hrs by broth microdilution method; type: functional
Acinetobacter baumannii [16] = assay: Potentiation of erythromycin antibacterial activity against Acinetobacter baumannii AB5075 assessed as erythromycin MIC at 20 uM incubated for 16 hrs by broth microdilution method; type: functional
Acinetobacter baumannii [17] = assay: Potentiation of rifampicin antibacterial activity against Acinetobacter baumannii AB5075 assessed as rifampicin MIC at 20 uM incubated for 16 hrs by broth microdilution method; type: functional
[18] = Antiproliferative against human HepG2 cells assessed as reduction in cell viability incubated for 24 hrs by XTT assay; type: toxicity, cell-based
Acinetobacter baumannii [19] = assay: Potentiation of Clarithromycin antibacterial activity against Acinetobacter baumannii AB4498 assessed as clarithromycin MIC at 10 uM incubated for 16 hrs by broth microdilution method; type: functional
[20] = Stability of compound in human plasma assessed as parent compound remaining measured at 4 hrs; type: ADME, cell-free
Procedure, shortened: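 Compound at 20 μM final in human plasma (from 10 mM DMSO stock), 37 °C; aliquots at 0, 30, 60, 120, 240 min quenched in internal standard in 1:1 ACN/MeOH, centrifuged, supernatant analysed by UPLC-MRM. Peak-area ratio to internal standard expressed as % parent remaining relative to 0 min; half-life calculated.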

Acinetobacter baumannii [21] = assay: Potentiation of Azithromycin antibacterial activity against Acinetobacter baumannii AB5075 assessed as azithromycin MIC at 7.5 uM incubated for 16 hrs by broth microdilution method; type: functional
Acinetobacter baumannii [22] = assay: Potentiation of Clarithromycin antibacterial activity against Acinetobacter baumannii AB5075 assessed as clarithromycin MIC at 5 uM incubated for 16 hrs by broth microdilution method; type: functional
Acinetobacter baumannii [23] = assay: Potentiation of Clarithromycin antibacterial activity against Acinetobacter baumannii AB3560 assessed as clarithromycin MIC at 10 uM incubated for 16 hrs by broth microdilution method; type: functional
Acinetobacter baumannii [24] = assay: Potentiation of erythromycin antibacterial activity against Acinetobacter baumannii AB5075 assessed as erythromycin MIC at 7.5 uM incubated for 16 hrs by broth microdilution method; type: functional
[25] = Metabolic stability in human liver microsomes assessed as parent compound remaining in presence of NADPH measured at 1 hr by UV-UPLC analysis; type: ADME, Microsome
Acinetobacter baumannii [26] = assay: Potentiation of Clarithromycin antibacterial activity against Acinetobacter baumannii AB5674 assessed as clarithromycin MIC at 10 uM incubated for 16 hrs by broth microdilution method; type: functional
[27] = Therapeutic index, ratio of IC50 for antiproliferative against human HepG2 cells assessed as reduction in cell viability to MIC for potentiation of Clarithromycin antibacterial activity against Acinetobacter baumannii […] assessed as clarithromycin MIC; type: toxicity, cell-based; settings: read-out: TI
Acinetobacter baumannii [28] = assay: Potentiation of Clarithromycin antibacterial activity against Acinetobacter baumannii AB967 assessed as clarithromycin MIC at 10 uM incubated for 16 hrs by broth microdilution method; type: functional
Acinetobacter baumannii [29] = assay: Potentiation of Clarithromycin antibacterial activity against Acinetobacter baumannii AB5711 assessed as clarithromycin MIC at 10 uM incubated for 16 hrs by broth microdilution method; type: functional
Acinetobacter baumannii [30] = assay: Potentiation of Clarithromycin antibacterial activity against Acinetobacter baumannii AB3785 assessed as clarithromycin MIC at 10 uM incubated for 16 hrs by broth microdilution method; type: functional
Acinetobacter baumannii [31] = assay: Potentiation of rifampicin antibacterial activity against Acinetobacter baumannii AB5075 assessed as fold reduction in rifampicin MIC at 10 uM incubated for 16 hrs by broth microdilution method; type: functional
Acinetobacter baumannii [32] = assay: Potentiation of Clarithromycin antibacterial activity against Acinetobacter baumannii AB5075 assessed as fold reduction in clarithromycin MIC at 5 uM incubated for 16 hrs by broth microdilution method; type: functional; procedure, shortened: as §1

## Cl.Cl.Nc1nc(-c2ccc(NC(=O)Nc3ccc(-c4c[nH]c(N)n4)c(C(F)(F)F)c3)cc2C(F)(F)F)c[nH]1
Acinetobacter baumannii [1]
  MIC: > 200 µM
Acinetobacter baumannii [2]
  fold change (FC): 16
Acinetobacter baumannii [3]
  MIC: 2 µg/mL

## Cl.Cl.Nc1nc(-c2cccc(NC(=O)Nc3cccc(-c4c[nH]c(N)n4)c3F)c2F)c[nH]1
Acinetobacter baumannii [4]
  fold change (FC): 64
  MIC: 0.5 µg/mL
Acinetobacter baumannii [5]
  fold change (FC): 32
Acinetobacter baumannii [1]
  MIC: > 200 µM
Acinetobacter baumannii [2]
  fold change (FC): 128
Acinetobacter baumannii [3]
  MIC: 0.25 µg/mL
Acinetobacter baumannii [6]
  MIC: 1 µg/mL
Acinetobacter baumannii [7]
  fold change (FC): 16
Acinetobacter baumannii [8]
  MIC: 2 µg/mL

## Cl.Cl.Nc1nc(-c2ccc(NC(=O)Nc3ccc(-c4c[nH]c(N)n4)c(Cl)c3)cc2Cl)c[nH]1
Acinetobacter baumannii [1]
  MIC: > 200 µM
Acinetobacter baumannii [2]
  fold change (FC): 1
Acinetobacter baumannii [3]
  MIC: 32 µg/mL

## Cc1cc(-c2c[nH]c(N)n2)ccc1NC(=O)Nc1ccc(-c2c[nH]c(N)n2)cc1C.Cl.Cl
Acinetobacter baumannii [1]
  MIC: > 200 µM
Acinetobacter baumannii [2]
  fold change (FC): 1
Acinetobacter baumannii [3]
  MIC: 32 µg/mL

## Nc1nc(-c2ccc(NC(=O)Nc3cccc(-c4c[nH]c(N)n4)c3)cc2)c[nH]1
Acinetobacter baumannii [9]
  MIC: 2 µg/mL
Acinetobacter baumannii [10]
  MIC: 0.031 µg/mL
Acinetobacter baumannii [11]
  MIC: 16 µg/mL
Acinetobacter baumannii [12]
  MIC: 1 µg/mL
Acinetobacter baumannii [13]
  MIC: 1 µg/mL
Acinetobacter baumannii [1]
  MIC: > 200 µM
Acinetobacter baumannii [14]
  MIC: 4 µg/mL
Acinetobacter baumannii [15]
  MIC: 16 µg/mL
Acinetobacter baumannii [2]
  fold change (FC): 256
Acinetobacter baumannii [16]
  MIC: 2 µg/mL
Acinetobacter baumannii [3]
  MIC: 0.125 µg/mL
Acinetobacter baumannii [17]
  MIC: 0.25 µg/mL
Acinetobacter baumannii [6]
  MIC: 16 µg/mL

## Cl.Cl.Nc1nc(-c2ccc(NC(=O)Nc3ccc(-c4c[nH]c(N)n4)c(F)c3)cc2F)c[nH]1
[18]
  IC50 at 24 h: 127 µg/mL
Acinetobacter baumannii [19]
  MIC: 1 µg/mL
[20]
  Stability: 83%
Acinetobacter baumannii [21]
  MIC: 16 µg/mL
Acinetobacter baumannii [9]
  MIC: 1 µg/mL
Acinetobacter baumannii [10]
  MIC: 0.125 µg/mL
Acinetobacter baumannii [22]
  MIC: 2 µg/mL
Acinetobacter baumannii [11]
  MIC: 2 µg/mL
Acinetobacter baumannii [4]
  MIC: ≤ 0.062 µg/mL
Acinetobacter baumannii [12]
  MIC: 0.125 µg/mL
Acinetobacter baumannii [23]
  MIC: 0.5 µg/mL
Acinetobacter baumannii [24]
  MIC: 8 µg/mL
[25]
  Stability: 82%
Acinetobacter baumannii [5]
  fold change (FC): 256
Acinetobacter baumannii [13]
  MIC: 0.5 µg/mL
Acinetobacter baumannii [1]
  MIC: > 200 µM
Acinetobacter baumannii [26]
  MIC: 0.5 µg/mL
Acinetobacter baumannii [14]
  MIC: 1 µg/mL
Acinetobacter baumannii [15]
  MIC: 1 µg/mL
Acinetobacter baumannii [2]
  fold change (FC): >=512
Acinetobacter baumannii [16]
  MIC: 0.5 µg/mL
[27]
  selectivity ratio: 52.9
Acinetobacter baumannii [28]
  MIC: 0.25 µg/mL
Acinetobacter baumannii [29]
  MIC: 1 µg/mL
Acinetobacter baumannii [3]
  MIC: ≤ 0.062 µg/mL
Acinetobacter baumannii [30]
  MIC: 1 µg/mL
Acinetobacter baumannii [17]
  MIC: 0.25 µg/mL
Acinetobacter baumannii [6]
  MIC: 0.125 µg/mL
Acinetobacter baumannii [31]
  fold change (FC): 4
Acinetobacter baumannii [7]
  fold change (FC): 64
Acinetobacter baumannii [8]
  MIC: 0.5 µg/mL

## Cl.Cl.Nc1nc(-c2cc(NC(=O)Nc3ccc(F)c(-c4c[nH]c(N)n4)c3)ccc2F)c[nH]1
Acinetobacter baumannii [32]
  fold change (FC): 16
Acinetobacter baumannii [22]
  MIC: 2 µg/mL
Acinetobacter baumannii [4]
  fold change (FC): 128
  MIC: 0.25 µg/mL
Acinetobacter baumannii [5]
  fold change (FC): 64
Acinetobacter baumannii [1]
  MIC: > 200 µM
Acinetobacter baumannii [2]
  fold change (FC): 256
Acinetobacter baumannii [3]
  MIC: 0.125 µg/mL
Acinetobacter baumannii [6]
  MIC: 0.5 µg/mL
Acinetobacter baumannii [7]
  fold change (FC): 32
Acinetobacter baumannii [8]
  MIC: 1 µg/mL

## Cl.Cl.Nc1nc(-c2ccc(NC(=O)Nc3ccc(F)c(-c4c[nH]c(N)n4)c3)cc2F)c[nH]1
Acinetobacter baumannii [4]
  fold change (FC): 8
  MIC: 4 µg/mL
Acinetobacter baumannii [1]
  MIC: > 200 µM
Acinetobacter baumannii [2]
  fold change (FC): 64
Acinetobacter baumannii [3]
  MIC: 0.5 µg/mL

## Cl.Cl.Nc1nc(-c2ccc(NC(=O)Nc3ccc(-c4c[nH]c(N)n4)cc3F)c(F)c2)c[nH]1
Acinetobacter baumannii [1]
  MIC: > 200 µM
Acinetobacter baumannii [2]
  fold change (FC): 8
Acinetobacter baumannii [3]
  MIC: 4 µg/mL
